Test results published in ChEMBL document CHEMBL3120073, “Simplified pretubulysin derivatives and their biological effects on cancer cells” (J Nat Prod, 2014).
pEC50, pIC50: −log10 of the molar value. Active and inactive are the calls of the source. The calls are words filed in the database; no cut-off is given here.

Tests used:
[1] = Cytotoxicity against human HMEC1 cells after 72 hrs by crystal violet staining assay; type: functional, cell-based; settings: HMEC-1, 72 h
MDA-MB-231 [2] = assay: Cytotoxicity against human MDA-MB-231 cells after 72 hrs by CellTitre-Blue assay; type: functional, cell-based; settings: MDA-MB-231, 72 h
How it was run: (§1)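 MDA-MB-231 cells in 96-well plates were exposed to serial dilutions (0.1–1000 nM) for 72 h. CellTiterBlue reagent was added for 2 h at 37 °C and fluorescence was read. Viability is expressed as % of mock-treated control, from which IC50 was taken. Three independent experiments, quadruplicate.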

MDA-MB-231 [3] = assay: Cell cycle arrest in human MDA-MB-231 cells assessed as accumulation at G2/M phase at 100 nM after 48 hrs by propidium iodide staining-based flow cytometry (reference value: 22%); type: functional
MDA-MB-231 [4] = assay: Antimigratory activity against human MDA-MB-231 cells assessed as reduction in wound closure at 100 nM after 18 hrs by wound healing assay; type: functional
How it was run: (§2)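 MDA-MB-231 grown to 100% confluence in 96-well plates (2 × 10^5 per well). A ~1 mm scratch was made, detached cells were washed off and compound or DMSO was added for 16–18 h. Cells were fixed in 4% formaldehyde, stained with crystal violet and imaged. Covered area was corrected by an unscratched-and-fixed 0% control and expressed relative to DMSO (100%). Three independent experiments, quintuplicate.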

CCRF-CEM VCR/R [5] = assay: (§3) Induction of apoptosis in human CCRF-CEM VCR/R cells at 2.5 uM after 72 hrs by CellTitre-Blue assay relative to control; type: functional
How it was run: (§4)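 CCRF-CEM-VCR-R cells treated 72 h at 2.5, 1, 0.1 or 0.01 μM; vincristine reference at 2.5 μM. Viability read by CellTiterBlue, reagent added for 2 h at 37 °C, fluorescence measured. Results given as percent of mock-treated control. Three independent experiments in quadruplicate, means ± SEM, t test.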

MDA-MB-231 [6] = assay: Antimigratory activity against human MDA-MB-231 cells at 1 uM after 18 hrs by wound healing assay; type: functional, cell-based; how it was run: as §2
MDA-MB-231 [7] = assay: Cell cycle arrest in human MDA-MB-231 cells assessed as accumulation at G2/M phase at 10 nM after 48 hrs by propidium iodide staining-based flow cytometry; type: functional
MDA-MB-231 [8] = assay: Cell cycle arrest in human MDA-MB-231 cells assessed as reduction in G1 phase at 100 nM after 48 hrs by propidium iodide staining-based flow cytometry; type: functional
MDA-MB-231 [9] = assay: Cytotoxicity against human MDA-MB-231 cells at 1 to 1000 nM after 72 hrs by CellTitre-Blue assay; type: functional, cell-based; how it was run: as §1
Tubulin (Homo sapiens) [10] = molecular target: T1, Tubulin (Homo sapiens) (UniProt P68371+Q9H4B7+P0DPH7+P68366+Q13509+Q71U36+P04350+Q3ZCM7+P07437+P68363+Q9BQE3+Q6PEY2+Q13885+Q9BVA1+Q9BUF5); assay: Inhibition of tubulin polymerization in human MDA-MB-231 cells assessed as disruption of tubulin cytoskeleton at 100 nM after 24 hrs by Hoechst 33342 staining-based immunohistochemistry; type: cell-based
How it was run: (§5)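 Cells (MDA-MB-231, or T-24 bladder carcinoma) were treated for 24 h at 1–1000 nM, or with DMSO (0.1%). Monomers were extracted for 2 min (80 mM PIPES pH 6.8, 1 mM MgCl2, 5 mM EGTA, 0.5% Triton X-100), then fixed with 0.5% glutaraldehyde and reduced with NaBH4. Staining used BSA blocking, anti-α-tubulin, an AlexaFluor 488 secondary and Hoechst 33342, with confocal imaging.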

Tubulin (Homo sapiens) [11] = molecular target: T1, Tubulin (Homo sapiens); assay: Inhibition of tubulin polymerization in human T24 cells at 100 nM after 24 hrs by Hoechst 33342 staining-based immunohistochemistry; type: cell-based; settings: T-24; how it was run: as §5
[12] = Induction of apoptosis in human CCRF-CEM VCR/R cells assessed as cell viability at 2.5 uM after 72 hrs by CellTitre-Blue assay relative to control; type: functional; settings: read-out: Activity
How it was run: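 Vincristine-resistant CCRF-CEM-VCR-R cells in 96-well plates were treated for 72 h at 0.01, 0.1, 1 or 2.5 μM. Viability was read by CellTiterBlue as % of mock-treated control. Three independent experiments, quadruplicate; t test.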

[13] = Induction of apoptosis in human CCRF-CEM VCR/R cells at 1 uM after 48 hrs by propidium iodide staining-based flow cytometry; type: functional
How it was run: (§6)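 CCRF-CEM or CCRF-CEM-VCR-R cells were treated for 48 h. Cells were permeabilized in hypotonic propidium iodide solution and analysed by flow cytometry in logarithmic mode. Apoptosis was scored as the sub-G1 (DNA fragmentation) percentage.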

CCRF-CEM = assay: Induction of apoptosis in human CCRF-CEM cells at 1 to 100 nM after 48 hrs by propidium iodide staining-based flow cytometry; type: functional, cell-based; how it was run: as §6
MDA-MB-231 [14] = assay: Cell cycle arrest in human MDA-MB-231 cells assessed as accumulation at G2/M phase at 10 nM after 48 hrs by propidium iodide staining-based flow cytometry (reference value: 22%); type: functional
PBMC = assay: Cytotoxicity against human PBMC at 1 uM after 24 to 72 hrs by MTT assay; type: cell-based
[15] = (§7) Induction of apoptosis in human CCRF-CEM VCR/R cells at 1 uM after 72 hrs by CellTitre-Blue assay relative to control; type: functional; how it was run: as §4
[16] = as §3; type: functional; how it was run: as §4
Tubulin (Homo sapiens) [17] = molecular target: T1, Tubulin (Homo sapiens); assay: Inhibition of tubulin polymerization in human MDA-MB-231 cells assessed as disruption of tubulin cytoskeleton at 10 nM after 24 hrs by Hoechst 33342 staining-based immunohistochemistry; type: cell-based
How it was run: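 MDA-MB-231 cells treated 24 h at 1, 10, 100 or 1000 nM, or DMSO 0.1%. Extracted 2 min in PIPES pH 6.8/MgCl2/EGTA/0.5% Triton buffer, fixed with 0.5% glutaraldehyde, reduced with NaBH4, blocked with 0.2% BSA. Anti-α-tubulin 1 h, then AlexaFluor 488 secondary plus Hoechst 33342 for 45 min. Imaged by laser scanning microscopy.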

Tubulin (Homo sapiens) [18] = molecular target: T1, Tubulin (Homo sapiens); assay: Inhibition of tubulin polymerization in human T24 cells at 10 nM after 24 hrs by Hoechst 33342 staining-based immunohistochemistry; type: cell-based; settings: T-24
CCRF-CEM VCR/R [19] = assay: as §7; type: functional; how it was run: as §4

CC[C@H](C)[C@H](NC(=O)[C@H]1CCCCN1C)C(=O)N(C)[C@H](CCc1cccc(C(=O)N[C@@H](Cc2ccccc2)C[C@H](C)C(=O)O)c1)C(C)C
pEC50 [1]: 7.88
pIC50 (MDA-MB-231 [2]): 7.00
Activity (MDA-MB-231 [3]): 33%
Activity (MDA-MB-231 [4]): inactive
Activity (CCRF-CEM VCR/R [5]): Active
Activity (MDA-MB-231 [6]): Active
Activity (MDA-MB-231 [7]): inactive
Activity (MDA-MB-231 [8]): Active
Activity (MDA-MB-231 [9]): Active
inhibition (Tubulin (Homo sapiens) [10]): Active
inhibition (Tubulin (Homo sapiens) [11]): Active

CC[C@]1(O)C[C@H]2CN(CCc3c([nH]c4ccccc34)[C@@](C(=O)OC)(c3cc4c(cc3OC)N(C=O)[C@H]3[C@@](O)(C(=O)OC)[C@H](OC(C)=O)[C@]5(CC)C=CCN6CC[C@]43[C@@H]65)C2)C1 [VINCRISTINE]
pIC50 (MDA-MB-231 [2]): 8.80
viability at 2.5 µM [12]: 80%
Activity [13]: 20%
Activity (CCRF-CEM): Active

CC[C@H](C)[C@H](NC(=O)[C@H]1CCCCN1C)C(=O)N(C)[C@H](CCc1nc(C(=O)N[C@@H](Cc2ccccc2)C[C@H](C)C(=O)O)cs1)C(C)C
Activity (MDA-MB-231 [14]): >30%
pIC50 (MDA-MB-231 [2]): 9.22
Activity (PBMC): Toxic
Activity [15]: 70%
Activity [16]: 30%
Activity (MDA-MB-231 [6]): Active
inhibition (Tubulin (Homo sapiens) [17]): Active
Activity (MDA-MB-231 [9]): Active
inhibition (Tubulin (Homo sapiens) [18]): Active

CC[C@H](C)[C@H](NC(=O)[C@H]1CCCCN1C)C(=O)N(C)[C@H](CCc1nc(C(=O)N[C@H](CCC(=O)O)Cc2ccccc2)cs1)C(C)C
pEC50 [1]: 8.36
pIC50 (MDA-MB-231 [2]): 8.00
Activity (MDA-MB-231 [3]): 60%
Activity (MDA-MB-231 [4]): 35%
Activity (CCRF-CEM VCR/R [19]): Active
Activity (CCRF-CEM VCR/R [5]): Active
Activity (MDA-MB-231 [6]): Active
Activity (MDA-MB-231 [7]): inactive
inhibition (Tubulin (Homo sapiens) [17]): Active
Activity (MDA-MB-231 [8]): Active
Activity (MDA-MB-231 [9]): Active
inhibition (Tubulin (Homo sapiens) [18]): Active
